Fewer inactive variants are shown than the library holds.
B1: tRNA (parent)
chain: GUUCCGUUGGCGUAAUGGUAACGCGUCUCCCUCCUAAGGAGAAGACUGCGGGUUCGAGUCCCGUACGGAACG

Variants of: B1
Test: yeast fitness relative to wild type (ratio to wild type); higher = fitter; tRNA-Arg(CCU), competitive growth, 37 C, YPD
Outline: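 Start and end populations of a pooled competition were compared by 100-nucleotide paired-end sequencing of gene amplicons. The Saccharomyces cerevisiae strains carried tRNA-Arg(CCU) gene variants at the native genomic locus, synthesised with a 3% per-site mutation rate at 69 sites, and competed in YPD at 37°C for 24 hours in six parallel replicates. Darwinian fitness relative to wild type was based on the change in genotype frequencies. Genotypes required ≥ 100 starting reads, and estimates < 0.5 were set to 0.5.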
In the case of GCCCCGUUGGCGUAAUGGUAACGCGUCUCCCUCAUAAGGAGAACAUUGCGAGUUCGAGUCCCGUACGGAACG [U2C U3C C34A G44C C46U G51A], the yeast fitness is reported as at most 0.5.
In the case of GCACCGUUGGCGUAAUGGUAACGAGUUUCCCUCCUAAGGAGAAGACUGCGGGUUCCAGUCCCGUAUGGAACG [U2C U3A C24A C27U G56C C66U], the yeast fitness is reported as 0.562.
With GCUCCGUUGGCGCAAUGGUAACGCGUCUCCCUCCUAAGGAAAAGACUGCGGGUUCGAGUGGUGUACGGAACG [U2C U13C G41A C60G C61G C62U] the yeast fitness was 0.596.
For GCUCCGUUGGCGUAAUGGUAACGCGGCUCCCUCCUAAGGAGAAGACUGCGGGUUCGAGUCCCGUACGGAUCG [U2C U26G A70U], the yeast fitness was 0.703.
In the case of GCUCCGUUGGCGUAAUGGUAACGCGUCUCCCUCCUAAGGAGAAGACAGCGGGUUCGAGUCCUGUACGGAACG [U2C U47A C62U], the yeast fitness is reported as 0.531.
Work on GCUCCGUUGGCGUAACGGUAACGCGUCUCCCUCCUAAGGAGAAGAGUGCGGGUUCGAGUCCGGUACGGAACG [U2C U16C C46G C62G] yielded a yeast fitness of at most 0.5.
In the case of GCCCCGUUGGCGUAAUGGAAACGCGUCUCCCUCCUAAGGAGAAGACUGCGGGUUCGAGUCCCGUACGGAACG [U2C U3C U19A], the yeast fitness is reported as 0.629.
With GCUCCGUUGGCGUAAUGGUAACGCGUCUCCCUCCUAAGGAGAAGACAGCGGGUUGGAGUCCCGUACGGAACG [U2C U47A C55G] the yeast fitness was at most 0.5.
With GCUCCGUUGGCGUAAUGGCAACGCGUCUCCCUCCUAGGGAGAAGACUGAGGGUUCGAGUCCCGUACGGAACG [U2C U19C A37G C49A] the yeast fitness was at most 0.5.
Work on GCUCCGUUGGCGUAAUGGUAACGCGUCUCCCUCCGAAGGAGAAGACUGCGGAUUCGAGUCCCGUACGGAACG [U2C U35G G52A] yielded a yeast fitness of at most 0.5.
Work on GCUCCGUUGGCGUAAUGGUAACGCGUCUCCCUCCUAAGGAGAAGACUGCGGGUUCAAGUCCCGUGCGGAACG [U2C G56A A65G] yielded a yeast fitness of 1.27.
In the case of GCUCCGUUGGCGAAAUGGUAACGCGUCUCCCUCCUAAGGAGAAGACUGCGGGUUCGAGUCCCGUACGGAACG [U2C U13A], the yeast fitness is reported as 0.805.
In the case of GCUCCGUUGGCGUAAUGGCAACGCGUCUCCCUCCUAGGGAGAAGACUGAGGGUUCGAGUCCCGUAGGGAACG [U2C U19C A37G C49A C66G], the yeast fitness is reported as at most 0.5.
GCUCCGUUGGCGUAAGGGUAACGCGUCUCGCUCCUAAGGAGAAGACUGCGGGUUCGAGUCCCCUACGGAACG [U2C U16G C30G G63C] showed a yeast fitness of at most 0.5.
GCUCCGUUGGCGUAAUGGUAACGCGUCUCCCUCCUAAGGAGAAGACAGAGGGUUCGAGUCCCGUACGGAACG [U2C U47A C49A] showed a yeast fitness of at most 0.5.
Work on GCUCCGUUGGCGUAAUGGUAACGCGCCUCCCUCCUAAGGAGAAGAUUGCGGGUUCGAGUCCCGUACGGAACG [U2C U26C C46U] yielded a yeast fitness of 0.683.
For GCUCCGUAGGCGUAAUCGUAACGCGUCUCCCUCCUAAAGAGAAGACUGCGGGUUCGAGUCACGUACGGAACG [U2C U8A G17C G38A C61A], the yeast fitness was at most 0.5.
GCUCCGUUGGCGUAAAGGUAACGCGUCUCCCACCUAUGGAGAAGACUGCGGGUUCGAGUCCAGUACGGAACG [U2C U16A U32A A37U C62A] gave a yeast fitness of at most 0.5.
In the case of GCUCCGUUGGCGUAAUGGUAACGCGUCUCCCUCCUAAGGAGAAGACUGCGGGUUCGAGUCCCGUACCGAACG [U2C G67C], the yeast fitness is reported as 0.741.
GCUCCGUUGGCGUAAUGGAAACGCGCCUCCCUCCUAAGGAGAAGCCUGCGGCUUCGAGUCCCGUACGGAGCG [U2C U19A U26C A45C G52C A70G] showed a yeast fitness of at most 0.5.
Work on GCUCCGAUGGCGUAAUGGUAACGCGUCUCCCUCCUAAGGAGAAGACUGCGGGUUCGAGUCCCGUUCGGAACG [U2C U7A A65U] yielded a yeast fitness of 0.725.
Work on GCUCCGUUGGCGUAAUGGUAACGCGUCUCCCUCCUAAGGAGAAGACUGCGGGCUCGAGUCGCGUACGGAACG [U2C U53C C61G] yielded a yeast fitness of at most 0.5.
Variant GCUCCGUUGGCGUAAUGGUAACGCGUCUCCCUCCUAAGGAGAAGACUGCGGGUACGAGUCCCGUACGGAUCG [U2C U54A A70U] has a yeast fitness of 0.555.
In the case of GCUCCGUUGGCGUAAUGGUAACGCGUCUCCCUCCUAAGGAGAAGACUGCGGGUUCGACUCCCGUACGGAACG [U2C G58C], the yeast fitness is reported as 1.05.
GCUCCGUUGGCGUAAUGGUAACGCGCCUCCCUCCUAAGGAGAAGACUGCGGGUUCGAGUCCCGUACGGAACG [U2C U26C] showed a yeast fitness of 0.947.
For GCUCCGUCGGCGUAAUGGUUACGCGUCACCCUCCUAAGGAGAAGACUGCGGGUUCGAGUCCCGUACUGAACG [U2C U8C A20U U28A G67U], the yeast fitness was at most 0.5.
GCCCCGUUGGCGUAAUGGUAACGCGUCUCCCUCCUAAGGAGAAGACUGCGGGUUCGAGUCCCGUACGGAACG [U2C U3C] showed a yeast fitness of 0.885.
With GCUCCGGUGGCGUAAUGGUAACGCGUCUCCCUCCUAAGGCGAAGACUGCGAGUUCGAGUCCCGUACAGAACG [U2C U7G A40C G51A G67A] the yeast fitness was at most 0.5.
Variant GCUCCGGUGGCGUAGUGGUAACGCGUCUCCCUCCUAAGGAGAAGUCUGCAGGUUCGCGUCCCGUACGGAACG [U2C U7G A15G A45U G50A A57C] has a yeast fitness of at most 0.5.
For GCUCCGUUGGCGUAACGGUAAAGCGUCUACCUCCUAAGGAGAAGACUGCGCGUUCGAGUCCCGUACGGAACG [U2C U16C C22A C29A G51C], the yeast fitness was at most 0.5.
With GCUCCGUUGGCGCAAUGGUAACGCGUAUCCCUCCUAAGGAGAAGACUGCGGGUUCGAGUCUCGUACGGAACG [U2C U13C C27A C61U] the yeast fitness was at most 0.5.
For GCUCCGUGGGCGUAAUGGUAACGCGUCUCCGUCCUAAGGAGCAGACUGUGGGUUCAAGUCGCGUACGGAACG [U2C U8G C31G A42C C49U G56A C61G], the yeast fitness was at most 0.5.
GCUCCGUUGGCGUAAUGGUAACGCGUCUCCCUCCAAAGGAGAAGACUGCGGGUUCGAGUCCCGUACGGAACG [U2C U35A] gave a yeast fitness of 0.62.
GCUCCGAUGGCGUAAUGGUAACGCGUCUCCCUCCUAGGGAGUAGACUCCGGGUUUGAGUCCCGUAGGGAACG [U2C U7A A37G A42U G48C C55U C66G] gave a yeast fitness of at most 0.5.
With GCUCCGUUGGCGAAAUGGCAACGCGUCUCCCUCCUAAGGAGAAGACUGCGGGUUAGAGUCCCGUACGGCACG [U2C U13A U19C C55A A69C] the yeast fitness was at most 0.5.
With GCUCCGUUGGCGUAAUGGGAACGCGUCGCCCUCCUAAGGAGAAGACUGCGGGUUCGAGUCCCGUACGGAACG [U2C U19G U28G] the yeast fitness was at most 0.5.
For GCUCCGCUGGCGUAAUGGCAACGCGUCUCCCUCUUAAGGAGAAGACUGCGGAUUCGAGACCCGUACGGAACG [U2C U7C U19C C34U G52A U59A], the yeast fitness was at most 0.5.
GCUCCGUUGGCGUAAUGGUAACGCGUCUCCCUCCUAAGGAGAAGACUGCGGCUUCGAGGCCCGUACGGAACG [U2C G52C U59G] gave a yeast fitness of at most 0.5.

Reference: the RNAGym collection of RNA variant scans (doi:10.1126/science.aae0568)
